Tests used:
[1] = system: Rattus norvegicus; assay: Antiinflammatory activity in Wistar rat assessed as inhibition of carrageenan-induced paw oedema at 100 mg/kg, po dosed 30 mins after carrageenan challenge measured after 5 hrs by plethysmograph analysis relative to control; assay type: functional
Summary of the method: (§1)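 Wistar rats (150–200 g, either sex) in groups of six. Carrageenan 1% w/v in saline, 0.1 ml, injected into the plantar left hind paw. Compound was given p.o. 30 min later as a suspension in 0.5% w/v CMC; controls received CMC. Paw volume was read by mercury-displacement plethysmograph at 0–5 h. % reduction = (1 − Vt/Vc)×100 versus control, at 5 h.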

[2] = system: Rattus norvegicus; assay: Ulcerogenicity in Wistar rat assessed as lesion score at 100 mg/kg, po after 6 hrs; assay type: toxicity, organism-based; parameters: dose 100 mg/kg, route oral; details: in vivo
Summary of the method: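 Wistar rats of either sex (150–200 g, n = 6) were dosed orally and killed by cervical dislocation 6 h later. Stomachs were inflated with 2% formalin, fixed 10 min, and opened along the greater curvature. Lesions were examined under a dissecting microscope (10x grid). Longest lesion diameters were summed per animal as the lesion score (mm), then averaged per group.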

[3] = system: Rattus norvegicus; assay: Antiinflammatory activity in po dosed Wistar rat assessed as inhibition of carrageenan-induced paw oedema compound administered 30 mins after carrageenan challenge measured after 5 hrs by plethysmograph analysis; assay type: functional
Summary of the method: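 Carrageenan paw edema in Wistar rats (150–200 g, either sex, n = 6 per group): 0.1 ml 1% w/v carrageenan injected into the left plantar region. Compounds were suspended in 0.5% w/v CMC and dosed orally 30 min post-challenge at three graded doses. Plethysmographic (mercury displacement) paw volume was read to 5 h. ED50 was derived from the three-dose responses.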

[4] = system: Rattus norvegicus; assay: Antiinflammatory activity in Wistar rat assessed as inhibition of carrageenan-induced paw oedema at 10 mg/kg, po dosed 30 mins after carrageenan challenge measured after 5 hrs by plethysmograph analysis relative to control; assay type: functional; summary of the method: as §1
[5] = system: Rattus norvegicus; assay: Antiinflammatory activity in Wistar rat assessed as inhibition of carrageenan-induced paw oedema at 30 mg/kg, po dosed 30 mins after carrageenan challenge measured after 5 hrs by plethysmograph analysis relative to control; assay type: functional; summary of the method: as §1

SMILES	inhibition in vivo at 100 mg/kg [1]	UI [2]	ED50 [3]	inhibition in vivo at 10 mg/kg [4]	inhibition in vivo at 30 mg/kg [5]
CCCCOc1cc(C(C)=O)ccc1NS(C)(=O)=O	72.7%	5 mm	2 mg/kg	–	–
CCCCCOc1cc(C(C)=O)ccc1NS(C)(=O)=O	59.6%	4 mm	8.18 mg/kg	–	–
CCCCCCOc1cc(C(C)=O)ccc1NS(C)(=O)=O	76.8%	4 mm	2.3 mg/kg	–	–
CC(=O)c1ccc(NS(C)(=O)=O)c(OC2CCCCC2)c1	73.7%	3 mm	2.23 mg/kg	–	–
CCCCOc1cc(C(C)=O)ccc1N	13.8%	2 mm	–	–	–
CCCCCOc1cc(C(C)=O)ccc1N	9.88%	2 mm	–	–	–
CCCCCCOc1cc(C(C)=O)ccc1N	14.1%	3 mm	–	–	–
CC(=O)c1ccc(N)c(OC2CCCCC2)c1	19%	3 mm	–	–	–
COc1ccc2c(c1)c(CC(=O)O)c(C)n2C(=O)c1ccc(Cl)cc1 [INDOMETHACIN]	–	22.3 mm	2 mg/kg	79.7%	–
CS(=O)(=O)c1ccc(C2=C(c3ccccc3)C(=O)OC2)cc1 [ROFECOXIB]	–	3 mm	2.5 mg/kg	–	81.8%

Source: ChEMBL document CHEMBL1944577, “Synthesis, evaluation and docking studies on 3-alkoxy-4-methanesulfonamido acetophenone derivatives as non ulcerogenic anti-inflammatory agents” (Eur J Med Chem, 2012)
